In ChEMBL document CHEMBL4359838, “Glucopyranosylidene-spiro-imidazolinones, a New Ring System: Synthesis and Evaluation as Glycogen Phosphorylase Inhibitors by Enzyme Kinetics and X-ray Crystallography” (J Med Chem, 2019):
Activity calls are given as the source filed them. The calls are words filed in the database; no cut-off is given here.

Key:
[1] = species on record: Homo sapiens; experiment: Competitive inhibition of human liver Glycogen phosphorylase a up to 35 uM using glucose-1-phosphate as substrate by Lineweaver-Burk plot analysis
Summary of the method: (§1)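 Human liver GPa (1 μg/mL) assayed at 30 °C toward glycogen synthesis in 30 mM imidazole/HCl pH 6.8 with 60 mM KCl, 0.6 mM EDTA, 0.6 mM DTT, 0.2% w/v glycogen and no AMP. Glc-1-P was varied at 1, 2, 3, 4 and 6 mM against several inhibitor levels. Released Pi was read; Ki came from Km(app) versus [inhibitor] by weighted nonlinear regression.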

[2] = Inhibition of rabbit muscle Glycogen phosphorylase a using glucose-1-phosphate as substrate; parameters: species or system Oryctolagus cuniculus
Summary of the method: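 Rabbit muscle GPa (3 μg/mL) was run at 30 °C in the glycogen-synthesis direction in 30 mM imidazole/HCl pH 6.8 containing 60 mM KCl, 0.6 mM EDTA, 0.6 mM DTT and 0.2% w/v glycogen, without AMP. Glc-1-P was 2, 3, 4, 6 and 10 mM with varied inhibitor. Inorganic phosphate release was measured; Ki came from the Km(app) versus [inhibitor] fit.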

[3] = Inhibition of human liver Glycogen phosphorylase a using glucose-1-phosphate as substrate; summary of the method: as §1
[4] = Inhibition of rabbit muscle Glycogen phosphorylase b using glucose-1-phosphate as substrate in presence of AMP; parameters: species or system Oryctolagus cuniculus
Summary of the method: (§2)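 Rabbit muscle GPb (3 μg/mL) was assayed at 30 °C for glycogen synthesis in 30 mM imidazole/HCl pH 6.8 with 60 mM KCl, 0.6 mM EDTA, 0.6 mM DTT, 0.2% w/v glycogen and 1 mM AMP. Glc-1-P was varied (2, 3, 4, 6, 10 mM) at several inhibitor concentrations. Pi release gave initial rates; Ki came from Km(app) versus [inhibitor] by nonlinear regression.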

[5] = species on record: Oryctolagus cuniculus; experiment: Inhibition of rabbit muscle Glycogen phosphorylase b at 625 uM using glucose-1-phosphate as substrate in presence of AMP relative to control
[6] = species on record: Homo sapiens; experiment: Competitive inhibition of human liver Glycogen phosphorylase a up to 10 uM using glucose-1-phosphate as substrate by Lineweaver-Burk plot analysis; summary of the method: as §1
[7] = species on record: Homo sapiens; experiment: Competitive inhibition of human liver Glycogen phosphorylase a up to 1000 uM using glucose-1-phosphate as substrate by Lineweaver-Burk plot analysis
[8] = test system: HepG2; experiment: Cytotoxicity against human HepG2 cells at 80 to 516 uM incubated for 2 hrs; format: cell-based; details: hepg2, 2 h
[9] = Inhibition of Glycogen phosphorylase in human HepG2 cells incubated for 2 hrs; format: cell-based
Summary of the method: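 HepG2 cells were precultured in 25 mmol/L glucose with 10 nM insulin to load glycogen. They were then shifted to 5 mmol/L glucose with inhibitor at 80–516 μM for 2 h to drive glycogenolysis. GP activity was read spectrophotometrically in the whole homogenate, and IC50 was derived from the concentration series.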

[10] = species on record: Homo sapiens; experiment: Competitive inhibition of human liver Glycogen phosphorylase a up to 3 uM using glucose-1-phosphate as substrate by Lineweaver-Burk plot analysis; summary of the method: as §1
[11] = species on record: Homo sapiens; experiment: Competitive inhibition of human liver Glycogen phosphorylase a up to 180 uM using glucose-1-phosphate as substrate by Lineweaver-Burk plot analysis; summary of the method: as §1
[12] = Inhibition of rabbit muscle Glycogen phosphorylase b using alpha-D-glucose-1-phosphate as substrate in presence of AMP by dixon plot analysis; parameters: species or system Oryctolagus cuniculus; summary of the method: as §2
[13] = species on record: Homo sapiens; experiment: Competitive inhibition of human liver Glycogen phosphorylase a up to 650 uM using glucose-1-phosphate as substrate by Lineweaver-Burk plot analysis; summary of the method: as §1

| Ki [2] [µM] | Ki [3] [µM] | Ki [4] [µM] | inhibition [5] | SMILES | also measured |
| --- | --- | --- | --- | --- | --- |
| 6.6 | 22.2 | 13 | – | O=C1N=C(c2cccc3ccccc23)N[C@@]12O[C@H](CO)[C@@H](O)[C@H](O)[C@H]2O | inhibition [1]: Active |
| 653 | 1170 | – | inactive | O=C1N=C(c2cccc3ccccc23)N[C@]12O[C@H](CO)[C@@H](O)[C@H](O)[C@H]2O | inhibition [7]: Active |
| 1.13 | 1.72 | 2.11 | – | O=C1N=C(c2ccc3ccccc3c2)N[C@@]12O[C@H](CO)[C@@H](O)[C@H](O)[C@H]2O | Activity [8]: Non-Toxic; IC50 [9]: 177 µM; inhibition [10]: Active |
| 34.2 | 96.7 | 136 | – | O=C1N=C(c2ccccc2)N[C@]12O[C@H](CO)[C@@H](O)[C@H](O)[C@H]2O | inhibition [11]: Active |
| 212 | 371 | – | 25% | O=C1N=C(c2ccc3ccccc3c2)N[C@]12O[C@H](CO)[C@@H](O)[C@H](O)[C@H]2O | inhibition [13]: Active |

The next lines start with the compound.

| SMILES | Ki [2] [µM] | Ki [3] [µM] | Ki [4] [µM] | inhibition [5] | also measured |
| --- | --- | --- | --- | --- | --- |
| O=C1N=C(c2ccc(C(F)(F)F)cc2)N[C@]12O[C@H](CO)[C@@H](O)[C@H](O)[C@H]2O | – | – | – | inactive | – |
| O=C1N=C(c2ccccc2)N[C@@]12O[C@H](CO)[C@@H](O)[C@H](O)[C@H]2O | 4.5 | 8.4 | 9 | – | inhibition [6]: Active |
| O=C1NC(=O)[C@]2(N1)O[C@H](CO)[C@@H](O)[C@H](O)[C@H]2O | – | – | 105 to 320 | – | – |
| O=C1N=C(c2ccc(C(F)(F)F)cc2)N[C@@]12O[C@H](CO)[C@@H](O)[C@H](O)[C@H]2O | – | – | – | inactive | – |
| OC[C@H]1O[C@]2(ON=C(c3ccccc3)S2)[C@H](O)[C@@H](O)[C@@H]1O | – | – | – | – | Ki [12]: 26 µM |
| O=C1NC(=S)N[C@@]12O[C@H](CO)[C@@H](O)[C@H](O)[C@H]2O | – | – | 5.1 | – | – |
| O=C1NC(=O)[C@@]2(N1)O[C@H](CO)[C@@H](O)[C@H](O)[C@H]2O | – | – | 3.1 | – | – |
